Values after ≈ are worked out from the molar mass of the structure shown.
How the values were obtained:
Assay type in all cases: functional
[1] = test system: Mycobacterium tuberculosis; test: Antimicrobial activity against drug-susceptible Mycobacterium tuberculosis isolate 4 expressing wild type atpE Asp28Pro mutant selected after 10 times MIC drug exposure
Procedure, shortened: (§1)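 Each resistant mutant clone (one colony picked per independent fluctuation culture selected on drug agar) is suspended in PBS, sonicated and applied by 96-pin replicator. Nonselective and rifampin control plates are included. Plates are read after 4 weeks; MIC is the lowest concentration with no visible growth.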

[2] = test system: Mycobacterium tuberculosis; test: Antimicrobial activity against multidrug-resistant Mycobacterium tuberculosis isolate 5 expressing wild type atpE and F0 operon selected after 10 times MIC drug exposure; procedure, shortened: as §1
[3] = test system: Mycobacterium tuberculosis; test: Antimicrobial activity against multidrug-resistant Mycobacterium tuberculosis H37Rv
[4] = test system: Mycobacterium tuberculosis; test: Antimicrobial activity against drug-susceptible Mycobacterium tuberculosis isolate 4 expressing wild type atpE Glu61Asp mutant selected after 30 times MIC drug exposure; procedure, shortened: as §1
[5] = test system: Mycobacterium tuberculosis; test: Antimicrobial activity against drug-susceptible Mycobacterium tuberculosis isolate 6 expressing wild type atpE Glu61Asp mutant selected after 30 times MIC drug exposure; procedure, shortened: as §1
[6] = test system: Mycobacterium tuberculosis; test: Antimicrobial activity against drug-susceptible Mycobacterium tuberculosis isolate 6 expressing wild type atpE Ala63Pro mutant selected after 30 times MIC drug exposure; procedure, shortened: as §1
[7] = test system: Mycobacterium tuberculosis; test: Antimicrobial activity against drug-susceptible Mycobacterium tuberculosis H37Rv expressing wild type atpE Ala63Pro mutant selected after 30 times MIC drug exposure; procedure, shortened: as §1
[8] = test system: Mycobacterium tuberculosis; test: Antimicrobial activity against multidrug-resistant Mycobacterium tuberculosis isolate 5 expressing wild type atpE Ile66Met mutant selected after 30 times MIC drug exposure; procedure, shortened: as §1
[9] = test system: Mycobacterium tuberculosis; test: Antimicrobial activity against multidrug-resistant Mycobacterium tuberculosis isolate 5 expressing wild type atpE Ala63Pro mutant selected after 10 times MIC drug exposure; procedure, shortened: as §1
[10] = test system: Mycobacterium tuberculosis; test: Antimicrobial activity against multidrug-resistant Mycobacterium tuberculosis isolate 5 expressing wild type atpE selected after 10 times MIC drug exposure; procedure, shortened: as §1
[11] = test system: Mycobacterium tuberculosis; test: Antimicrobial activity against multidrug-resistant Mycobacterium tuberculosis isolate 3 expressing wild type atpE and F0 operon selected after 30 times MIC drug exposure; procedure, shortened: as §1
[12] = test system: Mycobacterium tuberculosis; test: Antimicrobial activity against multidrug-resistant Mycobacterium tuberculosis isolate 3 expressing wild type atpE selected after 30 times MIC drug exposure; procedure, shortened: as §1
[13] = test system: Mycobacterium tuberculosis; test: Antimicrobial activity against multidrug-resistant Mycobacterium tuberculosis isolate 3 expressing wild type atpE and ATP synthase selected after 10 times MIC drug exposure; procedure, shortened: as §1
[14] = test system: Mycobacterium tuberculosis; test: Antimicrobial activity against multidrug-resistant Mycobacterium tuberculosis isolate 3 expressing wild type atpE and F0 operon selected after 10 times MIC drug exposure; procedure, shortened: as §1
[15] = test system: Mycobacterium tuberculosis; test: Antimicrobial activity against multidrug-resistant Mycobacterium tuberculosis isolate 3 expressing wild type atpE selected after 10 times MIC drug exposure; procedure, shortened: as §1
[16] = test system: Mycobacterium tuberculosis; test: Antimicrobial activity against multidrug-resistant Mycobacterium tuberculosis isolate 2 expressing wild type atpE selected after 10 times MIC drug exposure; procedure, shortened: as §1
[17] = test system: Mycobacterium tuberculosis; test: Antimicrobial activity against multidrug-resistant Mycobacterium tuberculosis isolate 2 expressing atpE Glu61Asp mutant selected after 10 times MIC drug exposure; procedure, shortened: as §1
[18] = test system: Mycobacterium tuberculosis; test: Antimicrobial activity against multidrug-resistant Mycobacterium tuberculosis isolate 2 expressing atpE Ala28Val mutant selected after 10 times MIC drug exposure; procedure, shortened: as §1
[19] = test system: Mycobacterium tuberculosis; test: Antimicrobial activity against multidrug-resistant Mycobacterium tuberculosis isolate 1 expressing atpE Glu63Asp mutant selected after 30 times MIC drug exposure; procedure, shortened: as §1
[20] = test system: Mycobacterium tuberculosis; test: Antimicrobial activity against multidrug-resistant Mycobacterium tuberculosis isolate 1 expressing wild type atpE selected after 10 times MIC drug exposure; procedure, shortened: as §1
[21] = test system: Mycobacterium tuberculosis; test: Antimicrobial activity against multidrug-resistant Mycobacterium tuberculosis isolate 1 expressing atpE Glu61Asp mutant selected after 10 times MIC drug exposure; procedure, shortened: as §1
[22] = test system: Mycobacterium tuberculosis; test: Antimicrobial activity against drug-susceptible Mycobacterium tuberculosis isolate 4 expressing wild type atpE Glu61Asp mutant selected after 10 times MIC drug exposure; procedure, shortened: as §1

`COc1nc2ccc(Br)cc2cc1[C@@H](c1ccccc1)[C@@](O)(CCN(C)C)c1cccc2ccccc12` [BEDAQUILINE] gave an MIC [1] of 0.3 mg/L (≈ 0.54 µM), an MIC [2] of 0.48 µg/mL (≈ 0.864 µM) and an MIC [3] of 0.03 µg/mL (≈ 0.054 µM). For the same compound, the MIC [4] was 0.48 mg/L (≈ 0.864 µM), the MIC [5] was 0.48 mg/L (≈ 0.864 µM) and the MIC [6] was 0.9 mg/L (≈ 1.62 µM). The MIC [7] was 3.84 mg/L (≈ 6.91 µM), the MIC [8] was 0.9 mg/L (≈ 1.62 µM) and the MIC [9] was 0.24 mg/L (≈ 0.432 µM). It also gave an MIC [10] of 0.12 µg/mL (≈ 0.216 µM), an MIC [11] of 0.9 µg/mL (≈ 1.62 µM) and an MIC [12] of 0.48 µg/mL (≈ 0.864 µM). The MIC [13] was 0.9 µg/mL (≈ 1.62 µM), the MIC [14] was 0.9 µg/mL (≈ 1.62 µM) and the MIC [15] was 0.9 µg/mL (≈ 1.62 µM). For the same compound, the MIC [16] was 0.12 µg/mL (≈ 0.216 µM), the MIC [17] was 0.24 mg/L (≈ 0.432 µM) and the MIC [18] was 0.48 mg/L (≈ 0.864 µM). The MIC [19] was 1.92 mg/L (≈ 3.46 µM), the MIC [20] was 0.12 µg/mL (≈ 0.216 µM) and the MIC [21] was 0.48 mg/L (≈ 0.864 µM). The MIC [22] was 0.96 mg/L (≈ 1.73 µM).
